Laboratory results reported in ChEMBL document CHEMBL4813946, “Discovery of novel 4-azaaryl-N-phenylpyrimidin-2-amine derivatives as potent and selective FLT3 inhibitors for acute myeloid leukaemia with FLT3 mutations” (Eur J Med Chem, 2021).
Activity calls are given as the source filed them. No cut-off for these calls is given here.

Tests used:
MV4-11 [1] = assay: Induction of apoptosis in human MV4-11 cells assessed as viable cells at 5 x GI50 concentration incubated for 24 hrs by annexin V-FITC and propidium iodide staining based flow cytometry (reference value: 84.68 %); assay type: functional
MV4-11 [2] = assay: Induction of apoptosis in human MV4-11 cells assessed as necrotic cells at 20 x GI50 concentration incubated for 24 hrs by annexin V-FITC and propidium iodide staining based flow cytometry (reference value: 0.75 %); assay type: functional
U-937 [3] = assay: Induction of apoptosis in human U937 cells assessed as viable cells at 1 x GI50 concentration incubated for 48 hrs by annexin V-FITC staining based flow cytometry (reference value: 86.25 %); assay type: functional
U-937 [4] = assay: Induction of apoptosis in human U937 cells assessed as early apoptotic cells at 5 x GI50 concentration incubated for 24 hrs by annexin V-FITC and propidium iodide staining based flow cytometry (Rvb =1.81 %); assay type: functional
U-937 [5] = assay: Induction of apoptosis in human U937 cells assessed as late apoptotic cells at 10 x GI50 concentration incubated for 24 hrs by annexin V-FITC and propidium iodide staining based flow cytometry (reference value: 10.30 %); assay type: functional
MV4-11 [6] = assay: Induction of apoptosis in human MV4-11 cells assessed as viable cells at 20 x GI50 concentration incubated for 24 hrs by annexin V-FITC and propidium iodide staining based flow cytometry (reference value: 84.68 %); assay type: functional
CDK7/Cyclin H/MNAT1 = CDK7/Cyclin H/MNAT1 (Homo sapiens, UniProt P50613); assay: Inhibition of CDK7/cyclin H/MAT1 (unknown origin) using HYSPTSPSYSPTSPSYSPTSPSKKKK-O substrate incubated for 120 mins measured after 40 mins incubation under dark by ADP-glo based luminescence assay; assay type: protein-complex assay
CDK7/Cyclin H/MNAT1, sequence (P51946 whole entry): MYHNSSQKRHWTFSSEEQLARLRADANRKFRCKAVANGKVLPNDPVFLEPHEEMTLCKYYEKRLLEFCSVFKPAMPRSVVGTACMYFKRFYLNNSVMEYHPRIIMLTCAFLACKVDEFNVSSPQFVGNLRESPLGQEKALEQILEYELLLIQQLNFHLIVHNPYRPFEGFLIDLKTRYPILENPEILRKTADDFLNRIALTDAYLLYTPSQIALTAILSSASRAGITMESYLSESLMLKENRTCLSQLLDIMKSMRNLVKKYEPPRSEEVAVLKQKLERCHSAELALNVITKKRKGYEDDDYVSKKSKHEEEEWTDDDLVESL
CDK7/Cyclin H/MNAT1, sequence (P50613 whole entry): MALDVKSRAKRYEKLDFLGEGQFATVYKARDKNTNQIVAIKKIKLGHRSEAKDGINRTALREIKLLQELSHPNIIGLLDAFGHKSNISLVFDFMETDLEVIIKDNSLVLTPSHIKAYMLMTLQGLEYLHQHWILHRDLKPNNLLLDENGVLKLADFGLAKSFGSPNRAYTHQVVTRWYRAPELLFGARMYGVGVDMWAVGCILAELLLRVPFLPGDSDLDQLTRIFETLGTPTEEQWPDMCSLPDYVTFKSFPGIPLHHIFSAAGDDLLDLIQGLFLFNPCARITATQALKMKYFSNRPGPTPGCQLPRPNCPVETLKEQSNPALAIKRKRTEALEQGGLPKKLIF
CDK7/Cyclin H/MNAT1, sequence (P51948 whole entry, further chain): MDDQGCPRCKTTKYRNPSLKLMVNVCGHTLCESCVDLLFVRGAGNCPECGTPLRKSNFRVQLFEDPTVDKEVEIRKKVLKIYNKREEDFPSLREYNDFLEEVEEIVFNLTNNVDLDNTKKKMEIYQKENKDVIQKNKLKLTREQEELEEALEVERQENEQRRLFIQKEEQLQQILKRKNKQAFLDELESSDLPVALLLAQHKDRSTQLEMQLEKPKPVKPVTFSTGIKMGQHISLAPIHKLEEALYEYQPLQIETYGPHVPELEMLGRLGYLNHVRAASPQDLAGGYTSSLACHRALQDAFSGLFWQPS
Procedure, shortened: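 In-house ADP-Glo assay with 2 mM DMSO stocks. Kinases were CDK1/cyclin B at 1 nM, CDK2/cyclin E1 at 10 nM and CDK7/cyclin H/MAT1 at 40 nM. Substrate was histone 1 for CDK1 and CDK2, and a RNA pol II CTD peptide for CDK7. Compound at 8–10 concentrations, 1:3 serial, final DMSO 0.5%. Reactions ran 60–120 min at room temperature, then ADP-Glo reagent 40 min in the dark, then detection reagent 40 min, read by luminescence. Ki was derived from IC50 by Cheng-Prusoff.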

[7] = Inhibition of FLT3 Y591-V592insVDFREYEYD mutant (unknown origin) incubated for 120 mins by ADP-glo based luminescence assay; parameters: species or system Homo sapiens
MV4-11 [8] = assay: Induction of apoptosis in human MV4-11 cells assessed as late apoptotic cells at 1 x GI50 concentration incubated for 24 hrs by annexin V-FITC and propidium iodide staining based flow cytometry (reference value: 12.45 %); assay type: functional
NB-4 = assay: Antiproliferative activity against human NB-4 cells harboring wild type FLT3 assessed as reduction in cell viability after 72 hrs by resazurin assay; assay type: functional
Procedure, shortened: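 Cells seeded and pre-incubated 24 h at 37 °C, 5% CO2, then given a five-fold dilution series of compound (from 10 mM DMSO stock) in medium, in triplicate. Resazurin added after 72 h exposure, 4 h in dark at 37 °C. Fluorescence read at 570/585 nm, normalised to DMSO vehicle. GI50 by non-linear regression; mean ± SD of at least two replicates.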

[9] = target: Receptor-type tyrosine-protein kinase FLT3 (Homo sapiens) (UniProt P36888); assay: Inhibition of FLT3-mediated signalling pathway in human U-937 cells assessed as inhibition of AKT phosphorylation upto 20 x GI50 concentration incubated for 6 hrs by western blot analysis; assay type: cell-based
Receptor-type tyrosine-protein kinase FLT3 (Homo sapiens), sequence (P36888 whole entry): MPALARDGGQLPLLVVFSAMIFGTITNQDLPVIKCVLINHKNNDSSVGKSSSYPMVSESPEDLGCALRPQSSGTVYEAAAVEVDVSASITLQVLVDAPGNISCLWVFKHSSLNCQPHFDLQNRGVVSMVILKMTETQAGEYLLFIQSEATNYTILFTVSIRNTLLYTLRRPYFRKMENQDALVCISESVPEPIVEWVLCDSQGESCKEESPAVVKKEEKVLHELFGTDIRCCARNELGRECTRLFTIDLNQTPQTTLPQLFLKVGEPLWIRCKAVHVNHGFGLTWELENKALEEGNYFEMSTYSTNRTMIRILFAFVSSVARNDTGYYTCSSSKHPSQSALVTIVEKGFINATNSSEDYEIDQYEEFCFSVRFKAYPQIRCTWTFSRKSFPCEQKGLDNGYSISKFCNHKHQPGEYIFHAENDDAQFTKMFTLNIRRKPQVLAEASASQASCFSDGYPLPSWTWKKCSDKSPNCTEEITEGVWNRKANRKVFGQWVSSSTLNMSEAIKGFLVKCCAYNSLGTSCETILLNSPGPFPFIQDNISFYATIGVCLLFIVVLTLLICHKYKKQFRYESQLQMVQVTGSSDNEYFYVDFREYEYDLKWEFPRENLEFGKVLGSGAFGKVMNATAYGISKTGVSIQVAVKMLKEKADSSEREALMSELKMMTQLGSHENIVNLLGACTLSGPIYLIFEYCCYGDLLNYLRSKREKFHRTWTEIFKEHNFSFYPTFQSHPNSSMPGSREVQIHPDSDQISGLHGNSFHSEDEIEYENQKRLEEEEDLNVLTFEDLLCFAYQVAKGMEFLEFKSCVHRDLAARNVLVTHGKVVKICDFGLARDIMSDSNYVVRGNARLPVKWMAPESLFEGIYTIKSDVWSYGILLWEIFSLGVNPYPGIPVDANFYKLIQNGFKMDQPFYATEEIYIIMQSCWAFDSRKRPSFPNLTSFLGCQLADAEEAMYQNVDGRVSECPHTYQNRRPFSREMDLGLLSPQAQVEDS
Procedure, shortened: (§1)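 Cells lysed in phosphate lysis buffer with protease inhibitors and protein quantified. Western blots probed phospho and total STAT5, AKT, ERK, S6RP and eIF4E, plus full-length and cleaved PARP and caspase-3, with β-actin as loading control. At least two independent experiments.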

MV4-11 [10] = assay: Induction of apoptosis in human MV4-11 cells assessed as early apoptotic cells at 1 x GI50 concentration incubated for 24 hrs by annexin V-FITC and propidium iodide staining based flow cytometry (reference value: 2.12 %); assay type: functional
MV4-11 [11] = assay: Induction of apoptosis in human MV4-11 cells assessed as necrotic cells at 10 x GI50 concentration incubated for 24 hrs by annexin V-FITC and propidium iodide staining based flow cytometry (reference value: 0.75 %); assay type: functional
MV4-11 [12] = assay: Induction of apoptosis in human MV4-11 cells assessed as viable cells at 1 x GI50 concentration incubated for 24 hrs by annexin V-FITC and propidium iodide staining based flow cytometry (reference value: 84.68 %); assay type: functional
MV4-11 [13] = assay: Induction of apoptosis in human MV4-11 cells assessed as late apoptotic cells at 1 x GI50 concentration incubated for 48 hrs by annexin V-FITC and propidium iodide staining based flow cytometry (reference value: 6.59 %); assay type: functional
U-937 [14] = assay: Induction of apoptosis in human U937 cells assessed as necrotic cells at 10 x GI50 concentration incubated for 24 hrs by annexin V-FITC and propidium iodide staining based flow cytometry (reference value: 1.10 %); assay type: functional
U-937 [15] = assay: Induction of apoptosis in human U937 cells assessed as late apoptotic cells at 10 x GI50 concentration incubated for 48 hrs by annexin V-FITC staining based flow cytometry (reference value: 9.82 %); assay type: functional
MV4-11 [16] = assay: Induction of apoptosis in human MV4-11 cells assessed as viable cells at 10 x GI50 concentration incubated for 24 hrs by annexin V-FITC and propidium iodide staining based flow cytometry (reference value: 84.68 %); assay type: functional
U-937 [17] = assay: Induction of apoptosis in human U937 cells assessed as necrotic cells at 5 x GI50 concentration incubated for 24 hrs by annexin V-FITC and propidium iodide staining based flow cytometry (reference value: 1.10 %); assay type: functional
MV4-11 [18] = assay: Induction of apoptosis in human MV4-11 cells assessed as necrotic cells at 1 x GI50 concentration incubated for 48 hrs by annexin V-FITC and propidium iodide staining based flow cytometry (reference value: 0.45 %); assay type: functional
[19] = target: Receptor-type tyrosine-protein kinase FLT3 (Homo sapiens) (UniProt P36888); assay: Inhibition of FLT3-mediated signalling pathway in human U-937 cells assessed as inhibition of ERK phosphorylation upto 20 x GI50 concentration incubated for 6 hrs by western blot analysis; assay type: cell-based; procedure, shortened: as §1
MV4-11 [20] = assay: Induction of apoptosis in human MV4-11 cells assessed as necrotic cells at 5 x GI50 concentration incubated for 48 hrs by annexin V-FITC and propidium iodide staining based flow cytometry (reference value: 0.45 %); assay type: functional
MV4-11 [21] = assay: Induction of apoptosis in human MV4-11 cells assessed as late apoptotic cells at 10 x GI50 concentration incubated for 48 hrs by annexin V-FITC and propidium iodide staining based flow cytometry (reference value: 6.59 %); assay type: functional

Compound CC(=O)N1CCN(c2ccc(Nc3nccc(-c4cn(C)c5ncccc45)n3)cc2)CC1 has an Activity (MV4-11 [1]) of 79.81%, an Activity (MV4-11 [2]) of 20.95% and an Activity (U-937 [3]) of 87.16%. The Activity (U-937 [4]) was 2.15%, the Activity (U-937 [5]) was 10.31% and the Activity (MV4-11 [6]) was 73.52%. For the same compound, the Ki (CDK7/Cyclin H/MNAT1) was over 5000 nM, the Ki [7] was 185 nM and the Activity (MV4-11 [8]) was 14.35%. For the same compound, the GI50 (NB-4) was 1060 nM, the inhibition [9] was “Active” and the Activity (MV4-11 [10]) was 2.16%. It also gave an Activity (MV4-11 [11]) of 2.13%, an Activity (MV4-11 [12]) of 81.75% and an Activity (MV4-11 [13]) of 6.95%. It also gave an Activity (U-937 [14]) of 1.4%, an Activity (U-937 [15]) of 12.02% and an Activity (MV4-11 [16]) of 75%. For the same compound, the Activity (U-937 [17]) was 1.7%, the Activity (MV4-11 [18]) was 0.8% and the inhibition [19] was “Active”. It also gave an Activity (MV4-11 [20]) of 0.86% and an Activity (MV4-11 [21]) of 23.5%.
